Experimental data published in ChEMBL document CHEMBL3286180, “Efficacious inhaled PDE4 inhibitors with low emetic potential and long duration of action for the treatment of COPD” (J Med Chem, 2014).
Converted amounts (≈) assume the structure as drawn. Each block holds one compound with its values, some of them ahead of it. The source made the active and inactive calls. The calls are words filed in the database; no cut-off is given here.

What was measured:
[1] = test system: Rattus norvegicus; test: Antiinflammatory activity in Sprague-Dawley rat assessed as inhibition of LPS-induced bronchoalveolar lavage neutrophils measured as terminal lung concentration at 0.1 mg/ml, inhalation administered as nebulized suspension; format: functional
How it was run: (§1)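 Rats were given the compound as an aqueous nebulized aerosol by nose-only inhalation 30 min before LPS challenge. Dose is expressed as mg/mL nebulizer concentration. Lung neutrophilia was the readout, and terminal lung concentration (nM) was measured. Groups held 8−10 animals per treatment.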

[2] = Fraction unbound in rat plasma; format: ADME, cell-free
[3] = target: 3',5'-cyclic-AMP phosphodiesterase 4A (Homo sapiens, UniProt P27815); test: Inhibition of human PDE4A1A using [3H]cAMP by packard topcount scintillation counting analysis
3',5'-cyclic-AMP phosphodiesterase 4A, sequence (P27815 whole entry): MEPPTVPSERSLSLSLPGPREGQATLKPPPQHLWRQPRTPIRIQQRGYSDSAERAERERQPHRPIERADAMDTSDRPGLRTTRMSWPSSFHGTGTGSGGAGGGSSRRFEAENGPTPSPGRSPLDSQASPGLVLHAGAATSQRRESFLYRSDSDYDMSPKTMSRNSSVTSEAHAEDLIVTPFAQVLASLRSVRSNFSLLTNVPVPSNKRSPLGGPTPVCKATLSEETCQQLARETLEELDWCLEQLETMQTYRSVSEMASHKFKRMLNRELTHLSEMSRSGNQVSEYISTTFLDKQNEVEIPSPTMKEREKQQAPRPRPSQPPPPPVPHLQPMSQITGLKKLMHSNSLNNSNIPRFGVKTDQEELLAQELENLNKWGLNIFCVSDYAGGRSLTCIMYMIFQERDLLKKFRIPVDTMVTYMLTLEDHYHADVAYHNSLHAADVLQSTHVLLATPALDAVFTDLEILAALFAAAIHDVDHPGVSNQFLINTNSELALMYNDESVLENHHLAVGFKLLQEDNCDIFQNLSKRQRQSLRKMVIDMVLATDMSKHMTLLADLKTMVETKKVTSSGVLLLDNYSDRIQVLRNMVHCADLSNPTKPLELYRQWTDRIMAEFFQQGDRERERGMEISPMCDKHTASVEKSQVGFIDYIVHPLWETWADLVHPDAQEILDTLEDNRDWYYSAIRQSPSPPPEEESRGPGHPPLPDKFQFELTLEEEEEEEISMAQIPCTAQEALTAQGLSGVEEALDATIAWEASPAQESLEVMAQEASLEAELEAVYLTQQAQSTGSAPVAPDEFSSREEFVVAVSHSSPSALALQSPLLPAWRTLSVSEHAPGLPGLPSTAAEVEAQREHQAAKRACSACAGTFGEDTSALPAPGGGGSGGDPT

[4] = Aqueous solubility of the compound at pH 7.4; format: physicochemical; conditions: aqueous medium
[5] = (§2) Volume of distribution at steady state in rat at 1 mg/kg, iv; format: ADME, organism-based; parameters: dose 1 mg/kg, route intravenous; conditions: in vivo, read-out: Vdss
[6] = test system: Rattus norvegicus; test: Antiinflammatory activity in Sprague-Dawley rat assessed as inhibition of LPS-induced bronchoalveolar lavage neutrophils at 0.01 mg/ml, inhalation administered as nebulized suspension; format: functional; how it was run: as §1
[7] = target: T1, 3',5'-cyclic-AMP phosphodiesterase 4B (Rattus norvegicus, UniProt P14646)
T1 sequence (P14646 whole entry): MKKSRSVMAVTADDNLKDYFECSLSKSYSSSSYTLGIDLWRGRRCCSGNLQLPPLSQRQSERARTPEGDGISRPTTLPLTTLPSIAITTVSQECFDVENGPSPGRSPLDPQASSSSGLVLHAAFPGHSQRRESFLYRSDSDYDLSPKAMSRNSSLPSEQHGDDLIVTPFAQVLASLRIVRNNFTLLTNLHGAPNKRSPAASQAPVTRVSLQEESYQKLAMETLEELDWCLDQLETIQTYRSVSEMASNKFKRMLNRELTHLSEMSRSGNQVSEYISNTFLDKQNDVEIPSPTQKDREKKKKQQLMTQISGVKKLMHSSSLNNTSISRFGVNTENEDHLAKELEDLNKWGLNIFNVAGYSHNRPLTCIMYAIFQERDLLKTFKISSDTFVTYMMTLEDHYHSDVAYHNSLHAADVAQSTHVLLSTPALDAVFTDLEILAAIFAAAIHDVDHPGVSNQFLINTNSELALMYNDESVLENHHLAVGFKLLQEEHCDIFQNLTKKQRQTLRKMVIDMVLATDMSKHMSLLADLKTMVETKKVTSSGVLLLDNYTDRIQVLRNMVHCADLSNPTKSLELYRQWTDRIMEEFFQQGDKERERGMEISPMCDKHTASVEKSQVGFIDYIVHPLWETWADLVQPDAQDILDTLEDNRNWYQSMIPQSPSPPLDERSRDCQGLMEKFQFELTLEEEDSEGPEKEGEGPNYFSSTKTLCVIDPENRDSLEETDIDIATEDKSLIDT

[8] = Intrinsic clearance in human liver microsomes; format: ADME; conditions: read-out: CLH
[9] = test system: Rattus norvegicus; test: Antiinflammatory activity in nasally dosed Sprague-Dawley rat assessed as inhibition of LPS-induced bronchoalveolar lavage neutrophils measured as nebulizer concentration administered as […]; format: functional
How it was run: (§3)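 ED80 was derived from the nose-only nebulized-solution dose response in rats dosed 30 min before LPS challenge, with neutrophilia as the readout. ED80 is given as nebulizer concentration, as the matching terminal total lung concentration, and as lung deposited dose estimated from measured filter sample and terminal lung levels.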

[10] = test system: Blood; test: Antiinflammatory activity in human whole blood assessed as inhibition of LPS-induced TNFalpha production after 20 hrs by ELISA; format: functional, tissue-based
[11] = Half life in rat at 1 mg/kg, it; format: ADME, organism-based; parameters: dose 1 mg/kg, route endotracheal; conditions: in vivo, inhaled or intranasal
How it was run: (§4)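 Rat pharmacokinetics were run at 1 mg/kg, given iv or by intratracheal instillation, with 2−3 animals per study.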

[12] = test system: Rattus norvegicus; test: Antiinflammatory activity in Sprague-Dawley rat assessed as inhibition of LPS-induced bronchoalveolar lavage neutrophils measured as LPS duration at 0.1 mg/ml, inhalation administered as nebulized suspension; format: functional, organism-based
How it was run: (§5)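 Duration protocol: rats received a nose-only inhalation of nebulized aqueous compound solution 12 h before LPS challenge. Dose is expressed as mg/mL nebulizer concentration. Readout was LPS-induced pulmonary neutrophilia, with terminal lung concentration (nM) measured. Groups held 8−10 animals per treatment.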

[13] = test system: Rattus norvegicus; test: Antiinflammatory activity in Sprague-Dawley rat assessed as inhibition of LPS-induced bronchoalveolar lavage neutrophils at 0.03 mg/ml, inhalation administered as nebulized suspension; format: functional, organism-based; how it was run: as §1
[14] = test system: Rattus norvegicus; test: Antiinflammatory activity in Sprague-Dawley rat assessed as inhibition of LPS-induced bronchoalveolar lavage neutrophils measured as terminal lung concentration at 0.3 mg/ml, inhalation administered as nebulized suspension treated 12 hrs before LPS; format: functional; conditions: in the assay text read “nebulized solution” for “nebulized suspension”; how it was run: as §5
[15] = Apparent volume of distribution in dog; format: ADME, organism-based, Canis lupus familiaris; conditions: in vivo, read-out: Vz/F
[16] = Lipophilicity, log K of the compound; format: physicochemical; conditions: octanol/water
[17] = target: Voltage-gated inwardly rectifying potassium channel KCNH2 (Homo sapiens, UniProt Q12809); test: Inhibition of human ERG
Voltage-gated inwardly rectifying potassium channel KCNH2, sequence (Q12809 whole entry): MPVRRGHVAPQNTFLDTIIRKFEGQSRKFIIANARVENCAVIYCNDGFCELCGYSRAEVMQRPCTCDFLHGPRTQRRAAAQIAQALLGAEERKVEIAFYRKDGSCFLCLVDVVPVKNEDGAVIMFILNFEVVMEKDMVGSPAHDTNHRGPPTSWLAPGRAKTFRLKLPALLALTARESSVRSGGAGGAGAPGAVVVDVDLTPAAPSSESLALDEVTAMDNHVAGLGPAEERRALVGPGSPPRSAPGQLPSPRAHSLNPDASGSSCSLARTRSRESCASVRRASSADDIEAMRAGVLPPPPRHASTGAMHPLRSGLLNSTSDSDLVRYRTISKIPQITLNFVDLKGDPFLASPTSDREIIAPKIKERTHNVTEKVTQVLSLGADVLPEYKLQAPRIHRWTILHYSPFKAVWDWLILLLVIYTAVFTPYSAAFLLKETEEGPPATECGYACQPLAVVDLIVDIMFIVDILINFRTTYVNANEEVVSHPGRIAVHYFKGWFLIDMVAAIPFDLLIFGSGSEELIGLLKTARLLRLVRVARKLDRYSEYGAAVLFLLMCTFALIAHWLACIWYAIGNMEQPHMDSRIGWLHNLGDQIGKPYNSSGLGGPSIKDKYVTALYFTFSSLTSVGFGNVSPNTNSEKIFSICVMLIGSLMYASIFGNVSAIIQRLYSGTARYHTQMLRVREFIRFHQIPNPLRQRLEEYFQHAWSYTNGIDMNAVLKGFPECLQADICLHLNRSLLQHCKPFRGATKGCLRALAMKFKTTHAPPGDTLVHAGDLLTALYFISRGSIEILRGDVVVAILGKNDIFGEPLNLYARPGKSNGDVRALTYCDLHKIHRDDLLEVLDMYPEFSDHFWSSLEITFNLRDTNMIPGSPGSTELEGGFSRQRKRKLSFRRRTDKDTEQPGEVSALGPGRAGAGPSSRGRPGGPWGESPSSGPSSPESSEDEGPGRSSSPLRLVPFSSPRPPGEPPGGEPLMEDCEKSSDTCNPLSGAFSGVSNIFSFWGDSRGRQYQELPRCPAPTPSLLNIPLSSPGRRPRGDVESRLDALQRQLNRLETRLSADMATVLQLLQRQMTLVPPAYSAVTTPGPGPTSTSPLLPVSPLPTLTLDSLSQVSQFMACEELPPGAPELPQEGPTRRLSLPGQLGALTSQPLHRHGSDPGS

[18] = test system: Rattus norvegicus; test: Antiinflammatory activity in Sprague-Dawley rat assessed as inhibition of LPS-induced bronchoalveolar lavage neutrophils measured as terminal lung concentration at 0.003 mg/ml, inhalation administered as nebulized suspension; format: functional; how it was run: as §1
[19] = test system: Rattus norvegicus; test: Antiinflammatory activity in nasally dosed Sprague-Dawley rat assessed as inhibition of LPS-induced bronchoalveolar lavage neutrophils measured as lung deposited dose administered as […]; format: functional; how it was run: as §3
[20] = Intrinsic clearance in rat hepatocytes measured per 10^6 cells; format: ADME, cell-based, Hepatocyte; conditions: read-out: CLH
[21] = test system: Rattus norvegicus; test: Apparent volume of distribution in rat at 1 mg/kg, iv; format: ADME, organism-based; parameters: dose 1 mg/kg, route intravenous; conditions: in vivo; how it was run: as §4
[22] = test system: Rattus norvegicus; test: Antiinflammatory activity in Sprague-Dawley rat assessed as inhibition of LPS-induced bronchoalveolar lavage neutrophils measured as terminal lung concentration at 0.01 mg/ml, inhalation administered as nebulized suspension; format: functional; how it was run: as §1
[23] = Oral bioavailability in dog; format: ADME, organism-based, Canis lupus familiaris; conditions: in vivo
[24] = test system: Rattus norvegicus; test: Antiinflammatory activity in Sprague-Dawley rat assessed as inhibition of LPS-induced bronchoalveolar lavage neutrophils measured as terminal lung concentration at 0.03 mg/ml, inhalation administered as […] treated 12 hrs before LPS; format: functional; how it was run: as §5
[25] = Fraction unbound in human plasma; format: ADME, cell-free
[26] = test system: Rattus norvegicus; test: Antiinflammatory activity in Sprague-Dawley rat assessed as inhibition of LPS-induced bronchoalveolar lavage neutrophils at 0.1 mg/ml, inhalation administered as nebulized suspension; format: functional, organism-based; how it was run: as §1
[27] = test system: Rattus norvegicus; test: Antiinflammatory activity in nasally dosed Sprague-Dawley rat assessed as inhibition of LPS-induced bronchoalveolar lavage neutrophils measured as lung concentration administered as […]; format: functional; how it was run: as §3
[28] = Volume of distribution at steady state in dog; format: ADME, organism-based, Canis lupus familiaris; conditions: in vivo, read-out: Vdss
[29] = Oral bioavailability in rat at 1 mg/kg; format: ADME, organism-based; conditions: in vivo
[30] = Clearance in dog; format: ADME, organism-based, Canis lupus familiaris; conditions: in vivo
[31] = test system: Blood; test: tissue or blood; conditions: Rattus norvegicus, 20 h, read-out: pIC50 (converted)
[32] = (§6) Half life in rat at 1 mg/kg, iv; format: ADME, organism-based; parameters: dose 1 mg/kg, route intravenous; conditions: in vivo; how it was run: as §4
[33] = test system: Rattus norvegicus; test: Antiinflammatory activity in Sprague-Dawley rat assessed as inhibition of LPS-induced bronchoalveolar lavage neutrophils measured as terminal lung concentration at 0.03 mg/ml, inhalation administered as nebulized suspension; format: functional; how it was run: as §1
[34] = Clearance in rat at 1 mg/kg, iv; format: ADME, organism-based; parameters: dose 1 mg/kg, route intravenous; conditions: in vivo; how it was run: as §4
[35] = Lipophilicity, log D of the compound; format: physicochemical; conditions: octanol/water
[36] = test system: PBMC; test: Antiinflammatory activity in human PBMC assessed as inhibition of LPS-induced TNFalpha production after 20 hrs by fluorescence linked immunosorbant assay; format: functional, cell-based
[37] = test system: Rattus norvegicus; test: Antiinflammatory activity in Sprague-Dawley rat assessed as inhibition of LPS-induced bronchoalveolar lavage neutrophils measured as terminal lung concentration at 0.1 mg/ml, inhalation administered as […] treated 12 hrs before LPS; format: functional; how it was run: as §5
[38] = Half life in dog; format: ADME, organism-based, Canis lupus familiaris; conditions: in vivo
[39] = test system: Rattus norvegicus; test: as §2; format: ADME, organism-based; parameters: dose 1 mg/kg, route intravenous; conditions: in vivo
[40] = test system: Rattus norvegicus; test: Antiinflammatory activity in Sprague-Dawley rat assessed as inhibition of LPS-induced bronchoalveolar lavage neutrophils up to 350 nM, inhalation administered as nebulized […] treated 12 hr before LPS challenge; format: functional, organism-based; how it was run: as §5
[41] = test system: Rattus norvegicus; test: Antiinflammatory activity in Sprague-Dawley rat assessed as inhibition of LPS-induced bronchoalveolar lavage neutrophils measured as LPS duration at 0.03 to 3 mg/ml, inhalation administered as nebulized suspension; format: functional, organism-based; how it was run: as §5
[42] = target: 3',5'-cyclic-AMP phosphodiesterase 4B (Homo sapiens, UniProt Q07343); test: Inhibition of human recombinant PDE4B using [3H]cAMP by packard topcount scintillation counting analysis
3',5'-cyclic-AMP phosphodiesterase 4B (Homo sapiens, UniProt Q07343), sequence (Q07343 whole entry): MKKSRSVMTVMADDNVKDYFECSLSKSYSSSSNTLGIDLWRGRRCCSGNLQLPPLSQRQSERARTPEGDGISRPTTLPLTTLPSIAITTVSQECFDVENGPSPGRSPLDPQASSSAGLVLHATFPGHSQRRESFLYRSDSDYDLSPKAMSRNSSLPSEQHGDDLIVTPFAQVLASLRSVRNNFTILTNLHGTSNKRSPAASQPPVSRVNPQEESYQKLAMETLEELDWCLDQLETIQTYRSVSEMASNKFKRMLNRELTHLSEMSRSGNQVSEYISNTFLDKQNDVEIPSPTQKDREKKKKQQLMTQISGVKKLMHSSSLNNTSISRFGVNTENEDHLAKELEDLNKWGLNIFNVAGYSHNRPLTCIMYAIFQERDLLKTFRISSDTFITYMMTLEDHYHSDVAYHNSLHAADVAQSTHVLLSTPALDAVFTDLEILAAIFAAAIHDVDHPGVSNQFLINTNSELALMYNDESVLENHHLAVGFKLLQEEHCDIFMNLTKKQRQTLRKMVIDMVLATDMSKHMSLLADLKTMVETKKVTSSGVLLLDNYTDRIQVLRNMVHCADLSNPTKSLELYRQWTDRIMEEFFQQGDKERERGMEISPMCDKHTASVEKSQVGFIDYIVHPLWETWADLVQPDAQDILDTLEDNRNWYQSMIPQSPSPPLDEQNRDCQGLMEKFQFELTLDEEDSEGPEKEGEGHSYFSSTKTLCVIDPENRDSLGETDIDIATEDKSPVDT

[43] = test system: Rattus norvegicus; test: as §6; format: ADME, organism-based; parameters: dose 1 mg/kg, route intravenous; conditions: in vivo; how it was run: as §4
[44] = test system: Rattus norvegicus; test: Antiinflammatory activity in Sprague-Dawley rat assessed as inhibition of LPS-induced bronchoalveolar lavage neutrophils at 0.01 to 0.1 mg/ml, inhalation administered as nebulized suspension; format: functional, organism-based; how it was run: as §1

fraction unbound [2]: 0.083
IC50 [3]: < 10 nM
solubility [4]: 213 µM (≈ 163 µg/mL)
Vd [5]: 16 L/kg
IC50 [7]: 0.0251 nM
microsomal CLint [8]: 78 µL/min/mg
IC50 [10]: 12.6 nM
half-life [11]: 9 h
Vd/F [15]: 25 L/kg
log K [16]: 1.88
hepatocyte CLint [20]: 13 µL/min/1e6 cells
Vz/F [21]: 30 L/kg
bioavailability [23]: 6%
fraction unbound [25]: 0.013
Vd [28]: 13 L/kg
bioavailability [29]: < 16%
clearance [30]: 19 mL/min/kg
IC50 [31]: 0.501 nM
half-life [32]: 7 h
clearance [34]: 50 mL/min/kg
logD [35]: 2.8
half-life [38]: 15 h
SMILES: Cc1ccc(O)c(C(=O)N[C@H]2CC[C@@H](NC(=O)c3cc(F)cnc3Oc3cccc(-c4ccc(CN5C[C@@H](C)N[C@@H](C)C5)cc4CN4CCOCC4)c3)CC2)c1
Activity [1]: 123 nM
inhibition [6]: Active
ED80 [9]: 60 µg/mL (≈ 78.4 µM)
inhibition [12]: Active
inhibition [13]: Active
Activity [14]: 33 nM
IC50 [17]: 6310 nM
Activity [18]: 9 nM
ED80 [19]: 0.6 µg/kg
Activity [22]: 26 nM
Activity [24]: 5 nM
inhibition [26]: Active
ED80 [27]: 78 nM
Activity [33]: 88 nM
IC50 [36]: 0.0398 nM
Activity [37]: 14 nM

solubility [4]: 1.2 µM (≈ 0.622 µg/mL)
Vdss [39]: 0.75 L/kg
microsomal CLint [8]: > 150 µL/min/mg
IC50 [10]: 0.316 nM
half-life [11]: 8.1 h
IC50 [42]: < 0.01 nM
fraction unbound [25]: 0.015
IC50 [31]: 0.251 nM
t1/2 [43]: 14.9 h
SMILES: COc1cccc(Nc2c(C(N)=O)cnc3c(C)cc(S(=O)(=O)c4cccc(C(=O)N(C)C)c4)cc23)c1 [GSK-256066]
inhibition [40]: inactive
inhibition [41]: Active
inhibition [13]: Active
inhibition [44]: inactive
IC50 [36]: 0.00316 nM
